In assay [1] the target is T1, Proteasome component C5 (Homo sapiens) (UniProt P20618).
T1 sequence (whole entry): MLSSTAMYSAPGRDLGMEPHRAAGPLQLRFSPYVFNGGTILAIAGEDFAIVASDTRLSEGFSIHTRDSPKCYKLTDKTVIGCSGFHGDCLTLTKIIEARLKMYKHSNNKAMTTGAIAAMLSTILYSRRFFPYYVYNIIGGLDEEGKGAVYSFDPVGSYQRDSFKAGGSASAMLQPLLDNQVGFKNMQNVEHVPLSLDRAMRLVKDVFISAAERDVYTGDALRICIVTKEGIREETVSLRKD
Put plainly: Inhibition of caspase like activity of 26S proteasome beta 1 subunit in human U266 cells assessed as residual activity using […] as substrate at 10 uM preincubated for 1 hr followed by substrate addition and measured after 4 hrs by fluorescence assay relative to control. The assay is classed as cell-based.

The test system of another assay is K562. The assay is described as follows: Antiproliferative activity against human K562 cells after 72 hrs by calcein AM staining based fluorescence assay. As to conditions: K562, 72 h. The assay is classed as functional. A digest of the protocol: (§1)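 Cells treated with three-fold compound dilutions in triplicate for 72 h. Calcein AM added afterwards and live-cell fluorescence read at 485/538 nm (ex/em). GI50, the concentration lethal to 50% of tumour cells, calculated from dose-response curves.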

For assay [2], the target named is Proteasome Macropain subunit (Homo sapiens) (UniProt P49721). Put plainly: Inhibition of trypsin like activity of 26S proteasome beta 2 subunit in human U266 cells assessed as residual activity using […] as substrate at 10 uM preincubated for 1 hr followed by substrate addition and measured after 4 hrs by fluorescence assay relative to control. The assay is classed as cell-based.

The next assay has as its system CCRF-CEM. Put plainly: Antiproliferative activity against human CEM cells after 72 hrs by calcein AM staining based fluorescence assay. The assay is classed as functional. The procedure, abridged: as §1
A further assay deals with U-266. The assay is described as follows: Antiproliferative activity against human U266 cells after 72 hrs by calcein AM staining based fluorescence assay. The assay is classed as functional. As to conditions: U-266, 72 h. The procedure, abridged: as §1
For assay [3], the target named is T2, Proteasome Macropain subunit MB1 (Homo sapiens) (UniProt P28074).
T2 sequence (whole entry): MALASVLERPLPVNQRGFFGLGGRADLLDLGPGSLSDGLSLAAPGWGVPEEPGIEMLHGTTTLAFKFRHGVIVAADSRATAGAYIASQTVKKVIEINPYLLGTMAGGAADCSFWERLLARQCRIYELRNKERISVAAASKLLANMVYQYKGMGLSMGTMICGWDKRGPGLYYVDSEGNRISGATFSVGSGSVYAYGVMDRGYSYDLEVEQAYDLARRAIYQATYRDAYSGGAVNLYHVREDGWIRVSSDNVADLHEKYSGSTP
Put plainly: Inhibition of chymotrypsin like activity of 26S proteasome beta 5 subunit in human U266 cells assessed as residual activity using N-Suc-LLVY-AMC as substrate at 10 uM preincubated for 1 hr followed by substrate addition and measured after 4 hrs by fluorescence assay relative to control. The assay is classed as cell-based.

For assay [4], the species on record is Homo sapiens. Put plainly: Inhibition of proteasome in human U2OS cells stably expressing GFP fused to short degron assessed as increase in GFP accumulation pre-incubated for 1 hr and measured after 9 hrs by live-cell imaging microscopy. The assay is classed as cell-based.
The target of assay [5] is T3, Proteasome Macropain subunit MB1 (Homo sapiens, UniProt P28074).
T3 sequence (P28074 whole entry): T2 sequence (whole entry)
The assay is described as follows: Inhibition of chymotrypsin-like activity of 26S proteasome beta 5 subunit in human U266 cells using Suc-LLVY-aminoluciferin as substrate after 1 hr by Proteosome-Glo luminescence assay. The assay is classed as cell-based. The procedure, abridged: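 U266 multiple myeloma cells plated at 20,000 cells/well and exposed to varying compound concentrations for 1 h at 37 °C, in duplicate. 26S proteasome activity measured immediately as luciferase-coupled hydrolysis of the β5 substrate Suc-LLVY-aminoluciferin (Proteasome-Glo), read by luminescence. Activity normalised to untreated cells; IC50 derived from dose-response curves.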

The species named for assay [6] is Homo sapiens. The assay is described as follows: Inhibition of proteasome in human U266 cells assessed as increase in accumulation of polyubiquitinated proteins by Western blot analysis. The assay is classed as cell-based. To be noted: TDE = time-dependent effect. The procedure, abridged: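 Treated U266 cells harvested in Laemmli sample buffer. Proteins separated by SDS-PAGE and electroblotted to nitrocellulose. Membranes blocked, probed overnight with specific primary antibodies, then detected with peroxidase-conjugated secondary antibodies.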

SMILES strings stand for the structures. Bounds are passed on as bounds.

The values that follow come from ChEMBL document CHEMBL4052623, “Synthesis and antiproteasomal activity of novel O-benzyl salicylamide-based inhibitors built from leucine and phenylalanine” (Eur J Med Chem, 2017).

Broadly, the GI50 is the concentration that inhibits growth by half. Usually IC50 stands for the point on the concentration scale where inhibition reaches its midpoint. The low end stands for inhibition by little substance, the high end for a need for much substance.

Proteasome Macropain subunit (Homo sapiens), sequence (P49721 whole entry): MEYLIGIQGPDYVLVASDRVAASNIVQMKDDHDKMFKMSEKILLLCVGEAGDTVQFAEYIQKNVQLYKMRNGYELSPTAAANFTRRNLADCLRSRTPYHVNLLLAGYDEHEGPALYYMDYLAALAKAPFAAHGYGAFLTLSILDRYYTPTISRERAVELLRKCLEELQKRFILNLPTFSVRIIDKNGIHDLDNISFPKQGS

In the case of `CC(C)CC(C=O)NC(=O)[C@H](CC(C)C)NC(=O)[C@H](CC(C)C)NC(=O)c1cc(Cl)ccc1OCc1ccccc1` (stereo not given in full), the figures for the Activity in [1], in assay [2] and in [3] were 39.2%, 64.2% and 10.4%, respectively. In addition, the results for the concentration for 50% growth inhibition (GI50) in the assay with K562, in the assay on CCRF-CEM and in the assay with U-266 were 0.61 µM, 0.49 µM and 0.29 µM, respectively. In addition, the inhibition entry in the assay listed under Homo sapiens [4] is “Dose-dependent effect”. In [5], this compound registered an IC50 of 0.099 µM.

Take `CC(C)C[C@H](NC(=O)c1cc(Cl)ccc1OCc1ccccc1)C(=O)N[C@@H](CC(C)C)C(=O)NC(C=O)Cc1ccccc1` (stereo not given in full): the Activity in assay [1] was 66.2%; in assay [2], 48.4%; in [3], 27.9%. The concentration for 50% growth inhibition (GI50) in the assay with K562 was 1.05 µM; in the assay with CCRF-CEM, 0.79 µM; in the assay with U-266 it was 0.54 µM. The inhibition result in the assay filed under Homo sapiens [4] was “Dose-dependent effect”. In [5], this compound showed an IC50 of 0.197 µM.

Regarding `CC(C)C[C@H](NC(=O)c1cc(Cl)ccc1OCc1ccccc1)C(=O)N[C@@H](Cc1ccccc1)C(=O)N[C@H](C=O)Cc1ccccc1`, the Activity in [1] is greater than 100%; in [2], 47.2%; in assay [3] it was 25.8%. In addition, the 50% growth inhibitory concentration (GI50) was 1.45 µM with K562, 0.44 µM in the assay on CCRF-CEM and 0.4 µM in the assay with U-266. In the assay listed under Homo sapiens [4], the inhibition result is “Dose-dependent effect”. The compound further displayed an IC50 in [5] of 0.11 µM.

Consider `CC(C)C[C@H](NC(=O)c1cc(Cl)ccc1OCc1ccccc1)C(=O)N[C@@H](Cc1ccccc1)C(=O)N[C@@H](C=O)CC(C)C`, for which the Activity in [1] was 19.7%; in [2] it was greater than 100%; in assay [3], 20.7%. The GI50 in the assay with K562 was 0.73 µM; with CCRF-CEM, 0.4 µM; with U-266, 0.21 µM. In assay [5], this compound displayed an IC50 of 0.075 µM.

Take `CC(C)C[C@H](NC(=O)c1cc(Cl)ccc1OCc1ccccc1)C(=O)N[C@H](C=O)Cc1ccccc1`: the Activity in assay [1] was found to be 67.8%; in assay [2], 85.9%; in assay [3], 85.2%. Further, the 50% growth inhibitory concentration (GI50) in the assay on K562 was 16.3 µM; with CCRF-CEM it was 11 µM; in the assay with U-266, 14.8 µM. In assay [5], the 50% inhibitory concentration (IC50) was greater than 1 µM.

For the compound `CC(C)C[C@@H](C=O)NC(=O)c1cc(Cl)ccc1OCc1ccccc1`, the Activity is 68.2% in assay [1], 57.5% in [2] and 68.8% in [3]. For the same compound, the GI50 in the assay on K562 is 23.6 µM; in the assay with CCRF-CEM, 24.3 µM; with U-266 it was 55.8 µM. The half-maximal inhibitory concentration (IC50) in assay [5] is greater than 1 µM.

Turning to `CC(C)C[C@H](NC(=O)c1cc(Cl)ccc1OCc1ccccc1)C(=O)N[C@@H](Cc1ccccc1)C(=O)NC(C=O)Cc1ccccc1` (stereo not given in full), the Activity in assay [1] was greater than 100%; in assay [2], 62.3%; in assay [3], 29.1%. The results for the GI50 in the assay on K562, in the assay with CCRF-CEM and with U-266 were 1.28 µM, 0.4 µM and 0.46 µM, respectively. Further, the inhibition result in the assay filed under Homo sapiens [4] was “Dose-dependent effect”. Moreover, the IC50 in [5] is 0.168 µM.

`CC(C)C[C@H](NC(=O)c1cc(Cl)ccc1OCc1ccccc1)C(=O)N[C@@H](CC(C)C)C(=O)N[C@@H](C=O)CC(C)C`: the Activity in assay [1] came out at 35.5%; in [2], 74.3%; in assay [3] it was 18%. For the same compound, the concentration for 50% growth inhibition (GI50) was 0.98 µM in the assay with K562, 0.58 µM with CCRF-CEM and 0.38 µM in the assay on U-266. In assay [5], inhibition was half-maximal at 0.182 µM (IC50).

On to `CC(C)C[C@H](NC(=O)c1cc(Cl)ccc1O)C(=O)N[C@@H](Cc1ccccc1)C(=O)N[C@H](C=O)Cc1ccccc1`, for which the figures for the Activity in [1], in [2] and in assay [3] were 73.5%, 84.2% and 71.7%, respectively. Further, the concentration for 50% growth inhibition (GI50) in the assay on K562 is 6.9 µM; with CCRF-CEM, 2.3 µM; in the assay with U-266, 2.23 µM. Besides, the inhibition entry in the assay listed under Homo sapiens [4] is “Dose-dependent effect”. Half-maximal inhibition in [5] (IC50) required 0.74 µM.

For the compound `CC(C)C[C@H](NC(=O)c1cc(Cl)ccc1O)C(=O)N[C@H](C=O)Cc1ccccc1`, the Activity in assay [1] was greater than 100%; in [2], 81%; in [3], greater than 100%. Moreover, the GI50 with K562 is 57.9 µM; with CCRF-CEM it was 27.7 µM; in the assay with U-266 it was 64.9 µM. Further, the concentration for half-maximal inhibition (IC50) in assay [5] is greater than 1 µM.

For the compound `CC(C)C[C@H](NC(=O)[C@H](Cc1ccccc1)NC(=O)c1cnccn1)B(O)O` [BORTEZOMIB], the inhibition entry in the assay listed under Homo sapiens [6] is “Tde”. In addition, the Activity was determined as 0% in [1], 86.1% in assay [2] and 1.5% in assay [3]. Further, the values for the GI50 with K562, in the assay on CCRF-CEM and in the assay with U-266 were 0.007 µM, 0.001 µM and 0.001 µM, respectively.

`CC(C)C[C@@H](C=O)NC(=O)[C@H](Cc1ccccc1)NC(=O)[C@H](CC(C)C)NC(=O)c1cc(Cl)ccc1OCc1ccccc1`: the Activity in assay [1] was found to be 40.2%; in [2], 42.5%; in assay [3], 10.6%. The GI50 was 1.04 µM with K562, 0.43 µM in the assay on CCRF-CEM and 0.17 µM with U-266. Also, the inhibition result in the assay listed under Homo sapiens [4] was “Dose-dependent effect”. The compound further showed a 50% inhibitory concentration (IC50) in assay [5] of 0.067 µM.

As for `CC(C)CC(C=O)NC(=O)[C@H](Cc1ccccc1)NC(=O)c1cc(Cl)ccc1OCc1ccccc1` (stereo not given in full), the Activity in assay [1] is 39.9%; in assay [2], 92%; in assay [3] it was 95%. For the same compound, the concentration for 50% growth inhibition (GI50) was 17.3 µM in the assay on K562, 15.1 µM in the assay with CCRF-CEM and 17.7 µM in the assay on U-266. In [5], this compound registered a concentration for half-maximal inhibition (IC50) greater than 1 µM.

Turning to `CC(C)C[C@@H](C=O)NC(=O)[C@H](Cc1ccccc1)NC(=O)[C@H](CC(C)C)NC(=O)c1cc(Cl)ccc1O`, the Activity in assay [1] was determined as 28.9%; in [2], 72.6%; in assay [3] it was 27.9%. Besides, the GI50 with K562 is 2.1 µM; in the assay with CCRF-CEM it was 0.78 µM; with U-266, 0.67 µM. For the same compound, the inhibition result in the assay listed under Homo sapiens [4] was “Dose-dependent effect”. For the same compound, in [5], the IC50 was determined as 0.237 µM.
